Measured values from ChEMBL document CHEMBL1221219, “Selective blockade of 2-arachidonoylglycerol hydrolysis produces cannabinoid behavioral effects” (Nat Chem Biol, 2009).
The source made the active and inactive calls. The rule behind the calls is not given here.

Experiments:
Mus musculus [1] = experiment: Inhibition of ABHD3 in C57B1/6J mouse brain membrane at 16 mg/kg, ip after 4 hrs by competitive activity-based protein profiling-MudPIT method; format: functional, organism-based; parameters: dose 16 mg/kg
Procedure, shortened: (§1)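 Mice were dosed 16 mg kg^-1 i.p. or vehicle and killed at 4 h. Brain membrane proteomes were labelled with FP-biotin, avidin-enriched, trypsin-digested on bead, analysed by multidimensional LC-MS and identified by SEQUEST.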

Mus musculus [2] = experiment: Effect on interstitial level of AEA in C57B1/6 mouse nucleus accumbens at 10 mg/kg, ip by following neuronal depolarization by microdialysis; format: functional, organism-based; parameters: dose 10 mg/kg
Procedure, shortened: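 In vivo microdialysis from nucleus accumbens of C57Bl/6 mice after 10 mg kg^-1 i.p. Drug was given 1 h before neuronal depolarization, and interstitial AEA and 2-AG were measured in the dialysate.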

Mus musculus [3] = experiment: Inhibition of LYPLA3 in C57B1/6J mouse brain membrane at 16 mg/kg, ip after 4 hrs by competitive activity-based protein profiling-MudPIT method; format: functional, organism-based; parameters: dose 16 mg/kg
Procedure, shortened: (§2)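 After i.p. dosing in 4:1 PEG300:Tween80, male C57Bl/6J mice were killed at 4 h. Brain membrane proteomes from treated and vehicle mice were labelled with FP-biotin. Labelled proteins were enriched on avidin, digested on-bead with trypsin and analysed by multidimensional LC-MS. Proteins were identified by SEQUEST, and dosed samples were compared with vehicle.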

[4] = target: T1, Cytosolic phospholipase A2 (Homo sapiens) (UniProt P47712); experiment: Inhibition of recombinant cPLA2 4a expressed in HEK293 cells assessed as hydrolysis of PAPC to arachidonic acid at 20 uM TLC assay; format: cell-based
T1 sequence (whole entry): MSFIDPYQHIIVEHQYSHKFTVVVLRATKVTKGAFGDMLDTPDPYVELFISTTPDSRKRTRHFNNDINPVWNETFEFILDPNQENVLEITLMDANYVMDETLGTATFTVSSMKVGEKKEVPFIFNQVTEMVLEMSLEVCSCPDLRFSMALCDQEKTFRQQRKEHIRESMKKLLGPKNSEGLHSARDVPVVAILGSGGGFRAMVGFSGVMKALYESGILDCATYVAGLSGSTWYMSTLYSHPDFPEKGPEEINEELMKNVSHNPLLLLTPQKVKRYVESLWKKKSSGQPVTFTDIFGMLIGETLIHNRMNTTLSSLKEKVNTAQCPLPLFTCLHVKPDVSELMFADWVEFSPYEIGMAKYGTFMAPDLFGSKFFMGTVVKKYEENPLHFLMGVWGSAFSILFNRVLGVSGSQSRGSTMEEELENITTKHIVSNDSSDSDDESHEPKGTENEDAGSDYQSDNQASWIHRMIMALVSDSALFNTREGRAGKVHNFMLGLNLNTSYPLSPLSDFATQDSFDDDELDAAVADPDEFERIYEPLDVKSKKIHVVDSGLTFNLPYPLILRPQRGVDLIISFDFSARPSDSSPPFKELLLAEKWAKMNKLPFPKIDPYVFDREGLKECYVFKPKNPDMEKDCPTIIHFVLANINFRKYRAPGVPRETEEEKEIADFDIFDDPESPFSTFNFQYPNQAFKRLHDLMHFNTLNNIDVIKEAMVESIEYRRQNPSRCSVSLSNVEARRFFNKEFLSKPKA

Mus musculus [5] = experiment: Inhibition of ABHD10 in C57B1/6J mouse brain membrane at 16 mg/kg, ip after 4 hrs by competitive activity-based protein profiling-MudPIT method; format: functional, organism-based; parameters: dose 16 mg/kg; procedure, shortened: as §1
Mus musculus [6] = experiment: Inhibition of APT2 in C57B1/6J mouse brain membrane at 16 mg/kg, ip after 4 hrs by competitive activity-based protein profiling-MudPIT method; format: functional, organism-based; parameters: dose 16 mg/kg; procedure, shortened: as §1
Mus musculus [7] = experiment: Inhibition of MAGL in C57B1/6J mouse brain membrane at 16 mg/kg, ip after 0.5 hrs by competitive activity-based protein profiling method; format: functional, organism-based; parameters: dose 16 mg/kg
Procedure, shortened: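 Male C57Bl/6J mice (6-8 weeks, 20-26 g) given inhibitor i.p. in 4:1 v/v PEG300:Tween80 at 4 ul g^-1 (4-40 mg kg^-1); vehicle controls. Brain membrane proteomes (1 mg ml^-1 in PBS) labelled with FP-rhodamine (2 μM) for 30 min at room temperature. Readout by SDS-PAGE and in-gel fluorescence scanning, compared with vehicle.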

Mus musculus [8] = experiment: Inhibition of MAGL in C57B1/6J mouse brain membrane assessed as inhibition of 2-AG hydrolysis activity at 16 mg/kg, ip upto 24 hrs by competitive activity-based protein profiling method relative to control; format: functional; details: route intraperitoneal
Procedure, shortened: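 Male C57Bl/6J mice dosed i.p. in 4:1 v/v PEG300:Tween80, with vehicle controls; killed at set times (0.5-24 h, or 4 h). Brain membrane 2-AG hydrolysis measured by LC-MS substrate assay, and brain 2-AG measured by lipid LC-MS, relative to vehicle.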

Mus musculus [9] = experiment: Induction of hypothermia in C57B1/6J mouse at 16 mg/kg, ip pretreated with rimonabant; format: functional, organism-based; parameters: dose 16 mg/kg
Procedure, shortened: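 Male C57Bl/6J mice, 6-8 weeks, 20-26 g, given 16 mg kg^-1 i.p. in 4:1 v/v PEG300:Tween80 at 4 μl g^-1; vehicle controls received PEG300:Tween80 alone. Cannabinoid effects were scored in the tetrad test.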

Mus musculus [10] = experiment: Antinociceptive activity against formalin-induced pain in C57B1/6J mouse assessed as paw lifting or licking during late phase (20-40 mins) at 40 m/kg, po administered 2 hrs before formalin challenge pretreated with rimonabant; format: functional, organism-based
[11] = target: T2, Monoglyceride lipase (Mus musculus) (UniProt O35678); details: C57B1/6J, Brain, Membrane, 50 nM
T2 sequence (whole entry): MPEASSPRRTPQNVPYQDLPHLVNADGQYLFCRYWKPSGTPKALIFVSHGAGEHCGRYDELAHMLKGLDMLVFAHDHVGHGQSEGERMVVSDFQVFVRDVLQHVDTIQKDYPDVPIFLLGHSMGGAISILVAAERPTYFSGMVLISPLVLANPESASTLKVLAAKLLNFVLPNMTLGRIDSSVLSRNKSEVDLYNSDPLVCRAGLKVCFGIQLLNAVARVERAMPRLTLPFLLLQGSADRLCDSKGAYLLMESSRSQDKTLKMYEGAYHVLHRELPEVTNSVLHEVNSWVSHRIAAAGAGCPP

Mus musculus [12] = experiment: Inhibition of CG167 in C57B1/6J mouse brain membrane at 16 mg/kg, ip after 4 hrs by competitive activity-based protein profiling-MudPIT method; format: functional, organism-based; parameters: dose 16 mg/kg; procedure, shortened: as §1
Mus musculus [13] = experiment: Inhibition of AADACL1 in C57B1/6J mouse brain membrane at 16 mg/kg, ip after 4 hrs by competitive activity-based protein profiling-MudPIT method; format: functional, organism-based; parameters: dose 16 mg/kg; procedure, shortened: as §1
Mus musculus [14] = experiment: Inhibition of FAAH in C57B1/6J mouse brain membrane assessed as elevated level of N-acylethanolamine at 10 mg/kg, ip by competitive activity-based protein profiling method; format: functional, organism-based; parameters: dose 10 mg/kg
Mus musculus [15] = experiment: Inhibition of DPP8 in C57B1/6J mouse brain membrane at 16 mg/kg, ip after 4 hrs by competitive activity-based protein profiling-MudPIT method; format: functional, organism-based; parameters: dose 16 mg/kg; procedure, shortened: as §1
Mus musculus [16] = experiment: Inhibition of PAFAH-1Bb in C57B1/6J mouse brain membrane at 16 mg/kg, ip after 4 hrs by competitive activity-based protein profiling-MudPIT method; format: functional, organism-based; parameters: dose 16 mg/kg; procedure, shortened: as §2

O=C(Oc1ccc([N+](=O)[O-])cc1)N1CCC(C(O)(c2ccc3c(c2)OCO3)c2ccc3c(c2)OCO3)CC1
inhibition (Mus musculus [1]): inactive
Activity (Mus musculus [2]): inactive
inhibition (Mus musculus [3]): inactive
inhibition [4]: inactive
inhibition (Mus musculus [5]): inactive
inhibition (Mus musculus [6]): inactive
inhibition (Mus musculus [7]): Active
inhibition in vivo at 16 mg/kg (Mus musculus [8]): > 80%
Activity (Mus musculus [9]): inactive
Activity (Mus musculus [10]): inactive
inhibition [11]: Active
inhibition (Mus musculus [12]): inactive
inhibition (Mus musculus [13]): inactive
inhibition (Mus musculus [14]): Active
inhibition (Mus musculus [15]): inactive
inhibition (Mus musculus [16]): inactive
